Screens as filed in PubChem.
In the library only some 3.1% were active in any assay of this set; here they are far more common.
KCNQ1 pot – potentiators or activators of KCNQ1 channel, primary screen, cell-based, thallium flux, high-throughput | Potassium voltage-gated channel subfamily KQT member 1 (Homo sapiens), P51787 | CHO-K1 KCNQ1, thallium flux FluxOR fluorescence; active compounds read high | B-score at 10 µM | actives 0.35% (n = 310,000) | AID 2648, 2010;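 active = fluorescence ratio B-score, a plate-corrected score, at least three library SD, with initial intensity B-score within 5 SD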
Target sequence (P51787 whole entry, looked up): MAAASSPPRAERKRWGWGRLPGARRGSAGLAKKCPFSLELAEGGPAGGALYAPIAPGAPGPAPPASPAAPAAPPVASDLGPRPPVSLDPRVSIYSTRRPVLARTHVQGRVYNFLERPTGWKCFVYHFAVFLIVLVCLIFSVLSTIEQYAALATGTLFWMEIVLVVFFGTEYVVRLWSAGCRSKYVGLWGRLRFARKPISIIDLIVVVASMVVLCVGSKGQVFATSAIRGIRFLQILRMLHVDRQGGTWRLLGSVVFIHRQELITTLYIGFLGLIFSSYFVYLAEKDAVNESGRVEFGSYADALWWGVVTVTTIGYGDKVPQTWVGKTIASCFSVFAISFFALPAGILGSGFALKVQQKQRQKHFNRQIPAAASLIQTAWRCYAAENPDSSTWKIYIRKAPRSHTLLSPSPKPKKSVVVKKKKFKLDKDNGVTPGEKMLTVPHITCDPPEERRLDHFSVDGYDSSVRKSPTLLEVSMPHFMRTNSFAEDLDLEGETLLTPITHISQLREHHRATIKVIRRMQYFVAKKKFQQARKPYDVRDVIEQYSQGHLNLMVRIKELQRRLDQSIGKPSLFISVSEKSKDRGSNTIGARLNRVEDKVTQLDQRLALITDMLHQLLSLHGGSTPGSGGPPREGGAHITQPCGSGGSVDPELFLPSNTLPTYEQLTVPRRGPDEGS
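Medium – assay buffer, equal DMSO in all wells · Material – CHO-K1 cell line with stable KCNQ1 potassium channel expression · Signal – kinetic FluxOR thallium fluorescence, 10-s 1-Hz baseline, 110-s post-stimulus read · Compound – single concentration per compound, DMSO matched to controls · Schedule – 37 °C overnight plating, 90-min dark dye load, 20-min compound pretreatment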
KCNQ1 block – inhibitors of human KCNQ1 channel, primary screen, cell-based, thallium flux, high-throughput; Potassium voltage-gated channel subfamily KQT member 1 (Homo sapiens), P51787; CHO-K1 KCNQ1, FluxOR thallium flux fluorescence; active compounds read high; B-score at 10 µM; actives 1.3% (n = 310,000); AID 2642, 2010;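 active = compounds whose thallium flux B-score, printed positive for inhibition, exceeds three library SD while starting fluorescence stays within three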;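 also: channel opened by potassium depolarization with thallium stimulus after 20 min compound exposure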
hERG protect – hERG rescue from dofetilide block, primary screen, cell-based, CHO-hERG, FluxOR thallium flux, dofetilide IC70. Voltage-gated inwardly rectifying potassium channel KCNH2 (Homo sapiens), Q12809. dofetilide IC70 present. actives 0.51% (n = 310,000). activation (rescue from dofetilide block), less the hit threshold, % at 10 µM;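 active = activation above the mean of controls blocked by dofetilide plus 5 SD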;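 also: thallium influx through hERG after potassium depolarization seen as dye fluorescence rise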
KCNK9 block – KCNK9 potassium channel inhibitors, primary screen, HEK293 cells, thallium flux; FluxOR thallium flux fluorescence; active compounds read low; B-score at 10 µM; Potassium channel subfamily K member 9 (Homo sapiens), Q9NPC2; actives 1.2% (n = 310,000);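 active = ratio B-score over 3 SD below the library mean, with starting fluorescence within 5 SD of its mean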;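 also: negative B-score means less thallium flux so channel inhibition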
KCNK3 block – human KCNK3 channel inhibitors, primary screen, CHO cells, FluxOR thallium flux, B-score. Potassium channel subfamily K member 3 (Homo sapiens), O14649. FluxOR fluorescence; active compounds read low. B-score at 10 µM. actives 0.84% (n = 340,000). AID 602410, 2012;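 active = B-score under library mean minus 4 SD, starting fluorescence ratio at most library mean plus 5 SD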;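 also: more negative B-score means stronger inhibition of thallium flux through KCNK3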
Numbers without * were called inactive; i = inactive; nt = no result given.

SMILES	KCNQ1 pot	KCNQ1 block	hERG protect	KCNK9 block	KCNK3 block
O=C1C(O)=CC(=C(c2ccccc2)c2ccccc2)c2ccccc21	nt	nt	nt	nt	i
O=[N+]([O-])c1ccc(O)c(Nc2ncnc3ccc(Br)cc23)c1	i	7*	-5.8	i	i
FC(F)C(F)(F)C(F)(F)C(F)(F)c1cc(-c2ccccc2)n[nH]1	i	i	-18.7	-7.78*	i
COc1ccc(-c2oc(NC(=O)CSc3ncn[nH]3)c(C#N)c2-c2ccc(OC)cc2)cc1	i	i	-18.4	i	-13.4*
Cc1c(NC(=O)C(C)OC(=O)c2cc(-c3cccc4ccccc34)nc3ccccc23)c(=O)n(-c2ccccc2)n1C (stereo not drawn)	i	6*	-18.4	i	i
Cc1ncsc1C(=O)N1N=C2/C(=C/c3ccc(N4CCOCC4)cc3)CCCC2C1c1ccc(N2CCOCC2)cc1 (stereo not drawn)	i	i	-12.5	i	i
CCOc1ccc(-n2c(-c3ccc(OC)cc3)c[n+]3c2CCCCC3)cc1	i	7*	-24.9	i	i
CCC(c1nnc(SCC(=O)Nc2cc(S(C)(=O)=O)ccc2Cl)n1Cc1ccccc1)N(C)C (stereo not drawn)	i	i	-5.4	i	i
COc1ccccc1OCCCn1cc(C#N)c2ccccc21	i	i	-1.1	i	i
CC(NC(=O)Cn1nc(-c2ccccc2)c2ccccc2c1=O)c1ccccc1 (stereo not drawn)	i	i	-5.0	i	i
Cc1cc(C(C#N)c2ccc(Cl)cc2)c(Cl)cc1NC(=O)c1cc(I)cc(I)c1O (stereo not drawn)	8*	i	-26.2	i	i
Cc1[nH]n(-c2nc(-c3ccc(Cl)cc3)cs2)c(=O)c1N=Nc1ccc(O)cc1	i	8*	-7.9	i	i
CSC1=NSC2=NC(=O)/C(=C/c3coc4ccc(O)cc4c3=O)C(=N)N12	i	9*	-46.7	i	i
Nc1cccc(N2C(=O)c3cccc4c(N)ccc(c34)C2=O)c1	i	11*	-20.3	i	i
COC(=O)c1ccc(Oc2ccc3nnc(C)n3n2)cc1	i	i	-5.8	i	i
Cc1c2cnccc2c(C)c2c1oc1ccccc12	nt	nt	nt	nt	i
OCCC1CN(CC2CCCCC2)CCN1CC1CCCCC1 (stereo not drawn)	i	i	-0.1	i	i
COc1ccccc1N1CCN(C(=O)COc2ccc(Cl)cc2Br)CC1	i	i	-6.8	i	i
Cc1nn(-c2ccccc2)c(N2CCCC2)c1/C=N/NC(=O)c1ccccc1O	i	i	-20.9	i	i
CN(C)CCCOC(=O)c1ccc(Cl)cc1	i	i	4.8*	i	i
O=[N+]([O-])c1ccc(C2CC(c3ccccc3)=Nc3ccccc3S2)cc1 (stereo not drawn)	i	i	-9.1	-7.93*	i
Cc1cc(C)n(-c2ccc(F)cc2)c(=O)c1C(=O)O	i	i	-13.8	i	i
O=c1[nH]c(CN2CCCCC2)nc2c1C1(CCCCC1)Cc1ccccc1-2	i	i	-3.1	i	i
COc1ccc(S(=O)(=O)Nc2nc3ccccc3s2)cc1OC	i	i	4.7*	i	i
O=C(Nc1ccc(C(=O)O)cc1)Nc1cccc([N+](=O)[O-])c1	i	7*	-8.3	i	i
C=C1C(=O)C=C2CN(C(=O)c3ccccc3)[C@@](Cc3ccc(F)cc3)(C(=O)OC)[C@@H]12	17*	i	-26.2	i	i
CCOC(=O)C1CCCN(C(=O)c2cc(S(=O)(=O)N3CCCCC3)c[nH]2)C1 (stereo not drawn)	i	i	-9.6	i	i
CC(C)N(Cc1nccn1C)C(=O)c1cc(COc2ccc(F)cc2Cl)on1	i	i	-0.9	i	i
